The text below walks through data of ChEMBL document CHEMBL1275284, “Therapeutic potential of sulindac hydroxamic acid against human pancreatic and colonic cancer cells” (Eur J Med Chem, 2010).

Calls of active or inactive are those of the source. The rule behind the calls is not given here.

Series [1] relates to MIA PaCa-2. In words: Cytotoxicity against human MIAPaCa2 cells after 72 hrs by WST-1 assay. The class given is functional, cell-based. Particulars: MIA PaCa-2, 72 h. (In general: Tetrazolium assays rely on reduction of a dye to a coloured formazan, in cell work by metabolically active cells.)
Series [2] in a line: Cytotoxicity against human COLO320 cells after 72 hrs by WST-1 assay. The format is functional, cell-based. Particulars: COLO 320, 72 h.
In series [3] the test system is MIA PaCa-2. In words: Induction of apoptosis in human MIAPaCa2 cells assessed as DNA internucleosomal fragmentation at 200 uM after 48 hrs relative to control. The format is functional, cell-based. The procedure, abridged:
(§1)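 MIA PaCa-2 or COLO320 cells (DMEM, 10% FBS, 2.5% horse serum, 37 °C, 5% CO2) treated 48 h at 200 µM. Oligonucleosomal fragments in the cytoplasmic fraction measured, along with necrotic death, expressed relative to untreated control. Mean ± SEM, n = 3.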

For series [4], the system named is COLO 320. The series can be described thus: Induction of apoptosis in human COLO320 cells assessed as DNA internucleosomal fragmentation at 200 uM after 48 hrs relative to control. The format is functional, cell-based. The procedure, abridged:
as §1

Series [5] has as its system MIA PaCa-2. In words: Induction of apoptosis in human MIAPaCa2 cells assessed as increase in caspase 3/7 activation at 200 uM after 24 hrs by spectrofluorimetry relative to control. The class given is functional. The gist of the method: (§2)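 Caspase 3/7 activity assayed after 24 h exposure of cells to 200 µM compound. Fluorescent signal of treated cells expressed as a ratio to that of vehicle-only untreated cells. Mean ± SEM, n = 3.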

For series [6], the system named is COLO 320. In words: Induction of apoptosis in human COLO320 cells assessed as increase in caspase 3/7 activation at 200 uM after 24 hrs by spectrofluorimetry relative to control. The class given is functional. The gist of the method:
as §2

Series [7] relates to HUVEC. The series can be described thus: Cytotoxicity against HUVEC at 0.1 uM after 96 hrs by trypan blue exclusion test. The format is cell-based. Particulars: human.
The test system of series [8] is HUVEC. In words: Antiangiogenic activity in HUVEC assessed as inhibition of bFGF-induced cell proliferation at 0.1 uM after 96 hrs by haemocytometry. The format is functional, cell-based. The conditions noted are these: Homo sapiens.
The test system of series [9] is HUVEC. In words: Antiangiogenic activity in HUVEC assessed as inhibition of VEGF-induced cell proliferation at 0.1 uM after 96 hrs by haemocytometry. The class given is functional, cell-based. The conditions noted are these: Homo sapiens.
Series [10] deals with MIA PaCa-2. The series can be described thus: Induction of apoptosis in human MIAPaCa2 cells assessed as change in Bax to Bcl2 mRNA expression ratio at 200 uM after 24 hrs by RT-PCR assay relative to control. The class given is functional, cell-based. The gist of the method: (§3)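 Cells exposed 24 h to 200 µM compound. bax and bcl-2 mRNA measured by semi-quantitative RT-PCR, normalized to GAPDH mRNA, and the bax:bcl-2 ratio compared with control. Mean ± SEM, n = 3.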

The subject of series [11] is COLO 320. In words: Induction of apoptosis in human COLO320 cells assessed as increase in Bax to Bcl2 mRNA expression ratio at 200 uM after 24 hrs by RT-PCR assay relative to control. The format is functional. The gist of the method: as §3

For `CC1(C)OC(=O)C(c2cccc(F)c2)=C1c1ccc(S(C)(=O)=O)cc1`, the concentration for half-maximal inhibition (IC50) (with MIA PaCa-2 [1]; in [2]) was > 200 µM throughout.

Take `CC1=C(CC(=O)NO)c2cc(F)ccc2C1=Cc1ccc(S(C)(=O)=O)cc1`: the IC50 (usually the midpoint of a concentration-inhibition curve) is 44.4 µM with MIA PaCa-2 [1] and 26.2 µM in [2]. Besides, the outcome with MIA PaCa-2 [3] and in the series on COLO 320 [4] was inactive. In addition, the “fold change (FC)” value with MIA PaCa-2 [5] and in the series with COLO 320 [6] was 5 in each case. In the series with HUVEC [7], the Activity entry is “Non-toxic”. For the same compound, the outcome with HUVEC [8] and in the series with HUVEC [9] was Active.

On to `CC1=C(CC(=O)O)c2cc(F)ccc2/C1=C\c1ccc(S(C)(=O)=O)cc1` [EXISULIND], for which the IC50 (in the series with MIA PaCa-2 [1]; in series [2]) was > 200 µM in each case. Moreover, the outcome with MIA PaCa-2 [3] and with COLO 320 [4] was inactive. The outcome in the series with HUVEC [8] and in the series with HUVEC [9] was Active.

Take `CC1=C(CC(=O)O)c2cc(F)ccc2/C1=C\c1ccc([S+](C)[O-])cc1` (stereo not drawn) [SULINDAC]: the concentration for half-maximal inhibition (IC50) (in the series on MIA PaCa-2 [1]; in series [2]) was > 200 µM in each case. In addition, the result in the series with MIA PaCa-2 [3] and with COLO 320 [4] was inactive.

For the compound `CSc1ccc(C=C2C(C)=C(CC(=O)NO)c3cc(F)ccc32)cc1`, the IC50 with MIA PaCa-2 [1] is 32 µM; in [2], 6 µM. Also, the outcome in the series on MIA PaCa-2 [3], with COLO 320 [4] and in the series on MIA PaCa-2 [10] was inactive. Also, the “fold change (FC)” value in the series on MIA PaCa-2 [5] and with COLO 320 [6] was 5 throughout. Also, the Activity in the series with COLO 320 [11] is recorded as 130%; in the series with HUVEC [7] it was “Non-toxic”. Moreover, the result with HUVEC [8] and in the series with HUVEC [9] was Active.

Turning to `CSc1ccc(/C=C2/C(C)=C(CC(=O)O)c3cc(F)ccc32)cc1` [SULINDAC SULFIDE], the half-maximal inhibitory concentration (IC50) in the series with MIA PaCa-2 [1] turned out to be 146 µM; in series [2], 38.7 µM. Besides, the outcome with MIA PaCa-2 [3], with COLO 320 [4] and in the series with MIA PaCa-2 [10] was inactive. In addition, the outcome with HUVEC [8] and in the series on HUVEC [9] was Active.

`CC1=C(CC(=O)NO)c2cc(F)ccc2C1=Cc1ccc([S+](C)[O-])cc1` (stereo not drawn): the IC50 is 64.1 µM in the series with MIA PaCa-2 [1] and 62.5 µM in series [2]. In addition, the outcome in the series with MIA PaCa-2 [3] and with COLO 320 [4] was inactive. In addition, the “fold change (FC)” value in the series on MIA PaCa-2 [5] and in the series with COLO 320 [6] was 5 in each case. In addition, in the series on HUVEC [7], the Activity result is reported as “Non-toxic”. Also, the result in the series on HUVEC [8] and in the series with HUVEC [9] was Active.
